One data set deals with acid ceramidase. The note with it: cited from earlier work.
A further data set concerns the target T1, NMT1 (Homo sapiens, UniProt P30419).
T1 sequence (P30419 109-496): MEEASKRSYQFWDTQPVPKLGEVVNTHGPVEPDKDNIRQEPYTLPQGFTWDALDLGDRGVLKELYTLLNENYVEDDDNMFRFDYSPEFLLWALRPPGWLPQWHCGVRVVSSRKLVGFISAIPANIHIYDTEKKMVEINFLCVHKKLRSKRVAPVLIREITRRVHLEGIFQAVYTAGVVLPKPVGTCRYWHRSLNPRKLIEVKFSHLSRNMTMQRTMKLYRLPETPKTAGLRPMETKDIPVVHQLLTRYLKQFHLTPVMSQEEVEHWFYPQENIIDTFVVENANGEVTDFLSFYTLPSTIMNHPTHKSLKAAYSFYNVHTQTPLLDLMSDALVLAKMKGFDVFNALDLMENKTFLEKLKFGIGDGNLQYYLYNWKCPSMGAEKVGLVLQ
Kind of data set: Fluorescence-based NMT1 enzymatic activity assay. In kind it is biochemical.

Data set [1] has as its system Src myristoylation. Kind of data set: Src myristoylation by Click chemistry in SYF1+Src. The note with it: ectopically expressed Src kinase, SYF1+Src(WT) cells, myristic acid-azide 60 µM. In kind it is cell-based, mouse. Put shortly: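 Mouse SYF1 (Src−/−Yes−/−Fyn−/−) fibroblasts were lentivirally transduced with wild-type Src and grown in DMEM with 2% fatty-acid-free BSA. They were pretreated with test compound at 0, 1, 5, 15 or 30 µM for 2 h, then given 60 µM myristic acid-azide. M-PER lysates underwent Click labelling with 40 µM alkyne-biotin and CuSO4. Myristoyl-Src (60 kDa) was detected with streptavidin-HRP, and total Src and GAPDH by immunoblot.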

Data set [2] deals with Src myristoylation. Kind of data set: Src myristoylation by Click chemistry in PC-3 cells. The settings on record: endogenous Src kinase, myristic acid-azide 60 µM. The format is cell-based.
A further data set deals with pSrc(Y416), pFAK, pAkt. Kind of data set: Immunoblotting of Src signaling in PC-3 total lysates. In kind it is cell-based. The settings on record: PC-3 cells.
In data set [3] the test system is de novo synthesized Src kinase. Nature of the data set: 293T cells expressing doxycycline inducible Src. The format is cell-based. Put shortly: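 293T-rtTA cells carrying lentiviral TRE/Src(Y529F) in DMEM with 10% FBS; Src induced with or without doxycycline 1 µg/mL plus 0 (DMSO), 15 or 30 µM test compound for 24 h. Lysed in TNE buffer (pH 7.4, protease/phosphatase inhibitors), needle-homogenised, spun 14,000 rpm 10 min (supernatant = cytosol); pellet extracted with 60 mM β-octylglucoside on ice 30 min, spun 14,000 rpm 20 min 4°C (total membrane). Immunoblot: […] antibody, caveolin-1/GAPDH markers.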

The test system of a further data set is SYF1-Src(Y529F) cells. Kind of data set: Soft agar colony formation assay. The format is cell-based, mouse.
The subject of data set [4] is 22Rv1 cells. Kind of data set: Cell proliferation. The format is cell-based. The settings on record: 22Rv1, B13 for 5 d. Put shortly: (§1)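 Cells seeded at 3000–5000/well, exposed to a range of test-compound concentrations for 5 d. Medium swapped for 100 µL phenol-red-free medium, 10 µL of 12 mM MTT stock added, 37 °C 4 h; stopped with 100 µL 10% SDS in 0.01 M HCl, further 4 h at 37 °C; absorbance at 570 nm. Mean ± SEM of n=6 wells, two-sided Student's t test.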

The subject of data set [5] is PC-3 cells. Nature of the data set: Cell proliferation. The format is cell-based. The settings on record: PC-3, B13 for 5 d. In short, it runs like this: as §1
The subject of data set [6] is DU145 cells. Nature of the data set: Cell proliferation. In kind it is cell-based. The settings on record: DU145, B13 for 5 d. Put shortly: as §1
The next data set relates to LNCaP cells. Kind of data set: Cell proliferation. The format is cell-based. The note with it: B13 for 5 d. Put shortly: as §1
A further data set relates to PNT2 normal cells. Nature of the data set: Cell proliferation. The format is cell-based.
For the next data set, the system named is 293T cells. Kind of data set: Cell proliferation. The format is cell-based.
The subject of data set [7] is LNCaP, 22Rv1, PC-3, and DU145 cells. Nature of the data set: Cell cycle analysis by flow cytometry. The format is cell-based. The note with it: tested prostate cancer cells, B13 for 3 d. Put shortly: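 Cells were grown in ATCC-recommended medium, and after attachment the medium with or without 15 or 30 µM test compound was renewed every 24 h for 3 days. 1 × 10^6 cells were PBS-washed and fixed in 70% ethanol for 1 h at 4 °C. They were stained with propidium iodide/RNase for 30 min in the dark at room temperature. Flow cytometry used 488 nm excitation and 585 nm emission, and G0/G1, S and G2/M percentages were compared with control.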

A further data set has as its system PNT2 cells. Nature of the data set: Cell cycle analysis by flow cytometry. In kind it is cell-based.
For data set [8], the system named is PC-3 cells. Nature of the data set: Immunoblotting of cell cycle proteins. In kind it is cell-based.
Data set [9] relates to DU145 cells. Nature of the data set: Immunoblotting of cell cycle proteins. In kind it is cell-based. In short, it runs like this: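 DU145 cells were treated with or without different concentrations of test compound. Lysates were immunoblotted for CDK2, CDK6, cyclin D1, p27 and tubulin.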
In data set [10] the test system is 22Rv1 cells. Kind of data set: Transwell invasion assay. In kind it is cell-based. The settings on record: 22Rv1, 15 µM B13. In short, it runs like this: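 22Rv1 cells at about 80% confluence were serum-starved for 24 h, then seeded in Transwell inserts. The top well held medium with 15 µM test compound or DMSO, and the receiver well held 10% FBS. After 48 h, cells were fixed with 3.7% formaldehyde (2 min) then methanol (20 min). Staining was 0.1% crystal violet for 15 min in the dark at room temperature. Non-migrated cells were swabbed off, and migrated cells were imaged and counted.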

Data set [11] has as its system PC-3 cells. Nature of the data set: Wound-healing. In kind it is cell-based. The note with it: PC-3, 15 µM B13. In short, it runs like this:
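PC-3 cells (8×10^5 per well) were grown 24 h to 95% confluence, then scratched with a 1 mL pipette tip. Wells were washed to remove floating cells and refed with fresh medium containing 15 µM test compound. The wound space was imaged daily.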

In a further data set the test system is PC-3 xenograft tumors. Kind of data set: PC-3 xenograft tumor growth. In kind it is in vivo, SCID mice. The note with it: 75 mg/kg i.v. twice a week for 6 weeks.
A short description of data set [12]: Toxicity in host mice carrying PC-3 xenografts. In kind it is in vivo, SCID mice.

Entries after “also recorded” stand apart in the source; their conditions may differ.

As to `CCCCCCCCCCCCCCN[C@H](CO)[C@H](O)c1ccc([N+](=O)[O-])cc1` [LCL204], in the data set on acid ceramidase, the “Inhibition of acid ceramidase relative to B13” value is reported as “higher inhibitory potential than B13”.

Molecule `CCCCCCCCCCCCCC(=O)N[C@H](CO)[C@H](O)c1ccc([N+](=O)[O-])cc1` [B13, N-[(1R,2R)-2-hydroxy-1-(hydroxymethyl)-2-(4-nitrophenyl)ethyl]-tetradecanamide] showed an IC50 on NMT1 of 77.6 µM. Further, the “Src myristoylation (myristoyl-Src level)” value with Src myristoylation [1] and with Src myristoylation [2] was “inhibited Src myristoylation” throughout. Further, the “Src kinase tyrosine phosphorylation [pSrc(Y416)]” value with pSrc(Y416), pFAK, pAkt was “inhibited Src kinase tyrosine phosphorylation”. Besides, in the data set on pSrc(Y416), pFAK, pAkt, the “pFAK and pAkt levels” value is “down-regulation of pFAK and pAkt”. Further, the “De novo synthesized Src-induced signaling” value in [3] (Dox 1 µg/ml, 15 and 30 µM B13, 24 h) is recorded as “suppression of de novo synthesized Src-induced signaling”. Further, in data set [3] (doxycycline induced, membrane fraction), the “Non-phosphorylated Src kinase [non-pSrc(Y527)] at the cytoplasmic membrane” value is recorded as “reduced”. In addition, the “Src(Y529F)-induced colony formation (transformation)” value in the data set on SYF1-Src(Y529F) cells is “the transformation was inhibited”. Besides, the Proliferation entry in the data set with 22Rv1 cells [4] is listed as “significantly inhibited proliferation; also recorded: significant inhibition”; in the data set with PC-3 cells [5] it was “significantly inhibited proliferation; also recorded: significant inhibition”; in the data set on DU145 cells [6], “significantly inhibited proliferation”; in the data set on LNCaP cells it was “less sensitive”; in the data set on PNT2 normal cells, “limited effect”; in the data set on 293T cells, “did not affect”. Also, in [7], the Cell cycle progression result is reported as “significantly inhibited”. For the same molecule, the Cell cycle result with PNT2 cells is listed as “did not affect the cell cycle”. Also, the “Expression of CDK2, cyclin D1 and p27” value was “decreased expression of CDK2 and cyclin D1, increased expression of p27” with PC-3 cells [8]; “decreased expression of CDK2 and cyclin D1, increased expression of p27” with DU145 cells [9]. For the same molecule, in the data set with DU145 cells [9], the “Expression of CDK6” value is listed as “decreased expression of CDK6”. The Invasion result with 22Rv1 cells [10] is given as “suppressed invasion”. In the data set with PC-3 cells [11], the Migration entry was “suppressed”. Also, the “Size and weight of PC-3 xenograft tumors” value with PC-3 xenograft tumors was “significantly inhibited the size and weight”. In addition, in data set [12] (75 mg/kg i.v. twice a week), the Body weight change result is reported as “no significant changes”. Further, the “Organs' weight change” value in [12] (75 mg/kg i.v. twice a week) was “no significant changes”. In addition, the “Pathological toxicity to major organs (liver, kidney, lung; H&E)” value in data set [12] (75 mg/kg i.v. twice a week for 6 weeks) was “no observed pathological toxicity”. Also, the “Inhibition of acid ceramidase” value in the data set with acid ceramidase is “can inhibit acid ceramidase”.

These data come from paper PMC5732839 (Cancer research, 2017).
